Measurements pooled from the literature.
Each line is one published result; the experiments were not run side by side.
YES1: Tyrosine-protein kinase Yes (YES1, Homo sapiens, UniProt P07947)

| Compound | target | observed | action | technique | concentration | quantity | value |
| --- | --- | --- | --- | --- | --- | --- | --- |
| CCN(CC)c1ccc(C2=NNC(=O)CC2C)cc1[N+](=O)[O-] (stereo not drawn) | YES1 | enzyme activity | inhibitor |  | 10 µM | remaining activity | 105% |
| O=C(N1CCS(=O)(=O)CC1)N1C[C@H](c2ccc(OC(F)(F)F)cc2)C[C@H](c2nc(C3CC3)no2)C1 | YES1 | cell-free assay |  | competition with immobilised ligand | 1 µM | remaining binding | 96% |
| COc1cc(Nc2cnc(C#N)c(O[C@H](C)CN(C)C)n2)ncc1-c1cnn(C)c1 | YES1 | enzyme activity | inhibitor | radiometric | 10 µM | remaining activity | 39% |
| C=CC(=O)Nc1cc(Nc2nccc(Nc3cc(Cl)c(F)cc3C(C)(C)O)n2)c(OC)cc1N1CC[C@@H](N(C)C)C1 | YES1 | enzyme activity | inhibitor |  | 1 µM | inhibition | 51% |
| FC(F)(F)Oc1cccc(-c2cnc3ccc(-c4ccncc4)nn23)c1 | YES1 | enzyme activity | inhibitor | radiometric | 5 µM | activity vs control | 77% |
| Cc1ccc(NC(=O)c2ccc(C)c(C(F)(F)F)c2)cc1C#Cc1nn(C2CCC(O)CC2)c2ncnc(N)c12 (stereo not drawn) | YES1 | cell-free assay |  |  | 10 µM | remaining signal | 0% |
| Cn1c(=O)n(-c2ccc(C(C)(C)C#N)cc2)c2c3cc(-c4cnc5ccccc5c4)ccc3ncc21 | YES1 | enzyme activity | inhibitor |  | 10 µM | remaining activity | 69% |
| Cc1ccc(C(=O)Nc2ccc(CN3CCN(C)CC3)c(C(F)(F)F)c2)cc1C#Cc1cnc2cccnn12 | YES1 | enzyme activity |  |  | 23.5 nM | remaining activity | 34% |
| Cc1cc(NC(=O)c2cccc3cc(-c4cccc5[nH]nc(N)c45)ccc23)ccc1F | YES1 | enzyme activity | inhibitor |  | 0.1 µM | activity vs control | 108% |
| CC/C(=N\NC(=O)NCc1cccc(O)c1)c1ccc(O)c(C)c1O | Tyrosine-protein kinase Yes (YES1, Homo sapiens, UniProt P07947, T348I) | enzyme activity | inhibitor |  | 0.1 µM | inhibition | 6.2% |
| Nc1nc(NC2CCCCC2)sc1C(=O)c1ccccc1 | YES1 | enzyme activity | inhibitor |  | 10 µM | remaining activity | 114% |
| CCCOc1ccc(OC)c(F)c1C(=O)c1ccc(C(=O)N[C@@H]2CNC[C@H]2NC(=O)c2ccc3[nH]ncc3c2)cc1 | YES1 | enzyme activity | inhibitor |  | 10 µM | remaining activity | 41% |
| CS(=O)(=O)N1CCCC(NC(=O)[C@H](CCC2CCCCC2)NC(=O)c2ccc(CNC(=O)c3cnc4ccccn34)cc2)C1 (stereo partly drawn) | YES1 | cell-free assay |  | competition with immobilised ligand | 0.1 µM | remaining binding | 88% |
| CC(C)(C)c1nc2c(s1)c1nc(N)ncc1c1ccc(NS(=O)(=O)c3c(F)cccc3F)c(F)c12 | YES1 | enzyme activity | inhibitor | radiometric | 1 µM | remaining activity | 124% |
| Cc1noc([C@H]2C[C@@H](c3ccc(C(F)(F)F)cc3)CN(C(=O)N3CCS(=O)(=O)C3)C2)n1 | YES1 | cell-free assay |  | competition with immobilised ligand | 1 µM | remaining binding | 100% |
| O=C(Nc1cnn(-c2csc(C(=O)NC3COC3)c2)c1)Nc1c(F)cccc1Cl | YES1 | enzyme activity | inhibitor |  | 5 µM | remaining activity | 91% |
| O=C(O)[C@@H]1[C@@H](Cn2nnc3ccccc3c2=O)CC[C@H]1C(=O)c1ccc(OCCC2CCOCC2)cc1 | YES1 | cell-free assay |  | competition with immobilised ligand | 1 µM | remaining binding | 100% |
| COc1cccc2c(NCc3ccccc3)nc(-n3c(N)nc4ccccc43)nc12 | YES1 | target engagement in cells | inhibitor | chemoproteomics | 20 mM | inhibition | -2.4% |
| O=C1Nc2ccc(Cl)cc2C1=Cc1cc(Cl)c(O)c(Cl)c1 | YES1 | cell-free assay |  |  | 0.5 µM | remaining signal | 78.3% |
| CCOc1cc(-c2nncn2C)ccc1Nc1ncc2cc(C)nc(NCC(C)(C)C)c2n1 | YES1 | enzyme activity | inhibitor | FRET | 1 µM | inhibition | 22% |
| COCCOc1nc(-c2ccc(Cl)nc2)nc2c1CN(C(=O)c1ncn3ccccc13)CC2 | YES1 | cell-free assay |  | competition with immobilised ligand | 0.1 µM | remaining binding | 100% |
| CCN(CC)CCNC(=O)c1c(C)[nH]c(/C=C2\C(=O)Nc3ccc(F)cc32)c1C | YES1 | enzyme activity | inhibitor |  | 0.3 µM | inhibition | 69% |
| N#CC1(c2ccccn2)CCN(Cc2cc(C(=O)N3CCCC3)c(=O)n3ccccc23)CC1 | YES1 | cell-free assay |  | competition with immobilised ligand | 1 µM | remaining binding | 84% |
| COc1cc2ncnc(Nc3ccc(Oc4ccccc4)cc3C)c2cc1OC | YES1 | enzyme activity | inhibitor |  | 1 µM | inhibition | 99% |
| CS(=O)(=O)NCC[C@H](NC(=O)c1cncc2c1cnn2-c1ccc(F)cc1)c1ccnc(S(C)(=O)=O)c1 | YES1 | cell-free assay |  | competition with immobilised ligand | 1 µM | remaining binding | 100% |
| O=c1cc(-c2cccc3c2Sc2ccccc2S3)oc(N2CCOCC2)c1 | YES1 | enzyme activity | inhibitor |  | 0.5 µM | remaining activity | 89.4% |
| COc1cc2nccc(Oc3ccc(NC(=O)c4c5n(n(-c6ccc(F)cc6)c4=O)CCCC5)cc3)c2cc1OC | YES1 | enzyme activity | inhibitor |  | 0.1 µM | inhibition | 1% |
| CCC(=O)N[C@H]1CC[C@@H](C(=O)N(C)c2ccc(-c3nc4ccccc4o3)cc2)C1 | YES1 | cell-free assay |  | competition with immobilised ligand | 1 µM | remaining binding | 82% |
| N#CCCc1ccc2c(c1)-c1[nH]c3ccc([N+](=O)[O-])cc3c1CC(=O)N2 | YES1 | cell-free assay |  |  | 0.5 µM | remaining signal | 35.8% |
| Cc1cnc(NC2CCOCC2)nc1-n1cnc(C(=O)NC(CN)c2cc(F)cc(Cl)c2)c1 (stereo not drawn) | YES1 | enzyme activity | inhibitor | radiometric | 1 µM | remaining activity | 97% |
